Holding throughout (assay type): functional
In assay [1] the test system is Staphylococcus aureus. Put plainly: Antibacterial activity against Staphylococcus aureus ATCC 25923 by broth microdilution method. For orientation: In broth dilution the organism is exposed to a series of concentrations in liquid medium.
For assay [2], the system named is Staphylococcus aureus. Description: Antibacterial activity against methicillin-resistant Staphylococcus aureus ATCC 700699 by broth microdilution method. The note with it: Mu50.
In assay [3] the test system is Staphylococcus aureus. Put plainly: Antibacterial activity against Staphylococcus aureus ATCC 29213 by broth microdilution method.
In assay [4] the test system is Escherichia coli. Description: Antibacterial activity against Escherichia coli ATCC 9637 by broth microdilution method. The conditions noted are these: W. Put shortly: (§1)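 Bacteria were tested by the NCCLS method in Mueller Hinton broth, with gentamicin and norfloxacin as reference drugs.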
Assay [5] deals with Pseudomonas aeruginosa. Description: Antibacterial activity against Pseudomonas aeruginosa ATCC BAA-427 by broth microdilution method. The method in brief:
as §1

Assay [6] deals with Klebsiella pneumoniae. Description: Antibacterial activity against Klebsiella pneumoniae ATCC 27736 by broth microdilution method. The method in brief: as §1
Assay [7] has as its system Candida albicans. Put plainly: Anti-fungal activity against Candida albicans after 48 hrs by broth microdilution method.
In assay [8] the test system is Cryptococcus neoformans. Description: Anti-fungal activity against Cryptococcus neoformans after 48 hrs by broth microdilution method.
The test system of assay [9] is Sporothrix schenckii. Description: Anti-fungal activity against Sporothrix schenckii after 48 hrs by broth microdilution method.
The subject of assay [10] is Trichophyton mentagrophytes. Description: Anti-fungal activity against Trichophyton mentagrophytes after 48 hrs by broth microdilution method.
The subject of assay [11] is Aspergillus fumigatus. Description: Anti-fungal activity against Aspergillus fumigatus after 48 hrs by broth microdilution method.
Assay [12] deals with Candida parapsilosis. Put plainly: Anti-fungal activity against Candida parapsilosis ATCC 22019 after 48 hrs by broth microdilution method. The note with it: Lodderomyces parapsilosis, ATCC 22019, 48 h.
The subject of assay [13] is Plasmodium falciparum. Put plainly: Antimalarial activity against chloroquine-sensitive Plasmodium falciparum 3D7 after 72 hrs by SYBR Green-1 staining based fluorescence assay. The note with it: 3D7, 72 h.

Values after ≈ are worked out from the molar mass of the structure shown. Where only a bound is given, the exact number is not on record here.

This note sets out measurements from ChEMBL document CHEMBL3994637, “Broad spectrum anti-infective properties of benzisothiazolones and the parallels in their anti-bacterial and anti-fungal effects” (Bioorg Med Chem Lett, 2017).

In the case of `CC(Cn1sc2ccccc2c1=O)n1sc2ccccc2c1=O` (centres undefined), the IC50 in assay [1] is 6.1 µg/mL (≈ 17.8 µM); in [2], 1.5 µg/mL (≈ 4.38 µM); in [3] it was 2 µg/mL (≈ 5.84 µM); in assay [4], above 50 µg/mL; in assay [5] it was above 50 µg/mL; in assay [6], above 50 µg/mL. Moreover, the IC50 in assay [7] was 2.2 µg/mL (≈ 6.42 µM); in [8], 1.61 µg/mL (≈ 4.7 µM); in assay [9], 3.7 µg/mL (≈ 10.8 µM); in [12], above 50 µg/mL; in [13] it was above 2 µM. Also, the MIC in [1] is 12.4 µg/mL (≈ 36.2 µM); in [2] it was 2.6 µg/mL (≈ 7.59 µM); in assay [3] it was 4.1 µg/mL (≈ 12 µM); in assay [4], above 50 µg/mL; in assay [5] it was above 50 µg/mL; in assay [6] it was above 50 µg/mL. Also, the MIC in assay [7] was 3.1 µg/mL (≈ 9.05 µM); in [8], 1.67 µg/mL (≈ 4.88 µM); in [9], 6.6 µg/mL (≈ 19.3 µM); in assay [10] it was 4.3 µg/mL (≈ 12.6 µM); in assay [11] it was 12.5 µg/mL (≈ 36.5 µM); in assay [12], above 50 µg/mL.
Take `COC(=O)[C@H](C)NC(=O)[C@H](C)n1sc2ccccc2c1=O`: the IC50 in assay [1] is 3.6 µg/mL (≈ 11.7 µM); in assay [2], 3.6 µg/mL (≈ 11.7 µM); in assay [3] it was 3.5 µg/mL (≈ 11.4 µM); in assay [4], above 50 µg/mL; in [5] it was above 50 µg/mL; in [6] it was above 50 µg/mL. The IC50 in [7], in [8], in assay [9], in assay [10], in assay [11] and in assay [12] was above 50 µg/mL in each case. This molecule showed an IC50 in [13] above 2 µM. For the same molecule, the MIC in assay [1] is 7.5 µg/mL (≈ 24.3 µM); in assay [2], 7.5 µg/mL (≈ 24.3 µM); in assay [3], 5.6 µg/mL (≈ 18.2 µM); in assay [4], above 50 µg/mL; in assay [5] it was above 50 µg/mL; in assay [6], above 50 µg/mL. The MIC in assay [7], in assay [8], in [9], in assay [10], in assay [11] and in assay [12] was above 50 µg/mL in each case.
In the case of `CCn1cc(C(=O)O)c(=O)c2cc(F)c(N3CCNCC3)cc21` [NORFLOXACIN], the MIC in [1] is 0.39 µg/mL (≈ 1.22 µM); in assay [2], above 50 µg/mL; in assay [3], 0.78 µg/mL (≈ 2.44 µM); in assay [4], 0.39 µg/mL (≈ 1.22 µM); in assay [5], above 50 µg/mL; in [6], 0.78 µg/mL (≈ 2.44 µM).
Consider `O=c1c2ccccc2sn1CCn1sc2ccccc2c1=O`, for which the IC50 is 4.1 µg/mL (≈ 12.5 µM) in assay [1]; 0.4 µg/mL (≈ 1.22 µM) in assay [2]; 0.3 µg/mL (≈ 0.913 µM) in assay [3]; above 50 µg/mL in assay [4]; above 50 µg/mL in [5]; above 50 µg/mL in assay [6]. For the same molecule, the IC50 in assay [7] was 1.51 µg/mL (≈ 4.6 µM); in assay [8], 1.4 µg/mL (≈ 4.26 µM); in assay [9], 2.3 µg/mL (≈ 7 µM); in assay [12] it was above 50 µg/mL; in assay [13] it was above 2 µM. The MIC in assay [1] is 16.7 µg/mL (≈ 50.8 µM); in [2], 0.9 µg/mL (≈ 2.74 µM); in assay [3] it was 0.4 µg/mL (≈ 1.22 µM); in assay [4], above 50 µg/mL; in assay [5], above 50 µg/mL; in assay [6], above 50 µg/mL. For the same molecule, the MIC in assay [7] is 1.54 µg/mL (≈ 4.69 µM); in assay [8] it was 2.2 µg/mL (≈ 6.7 µM); in assay [9], 3.5 µg/mL (≈ 10.7 µM); in assay [10], 2.9 µg/mL (≈ 8.83 µM); in [11], 12.5 µg/mL (≈ 38.1 µM); in assay [12] it was above 50 µg/mL.
For the molecule `O=c1c2ccccc2sn1C1CCCCC1`, the IC50 in assay [1] was 6.8 µg/mL (≈ 29.1 µM); in assay [2] it was 1 µg/mL (≈ 4.29 µM); in assay [3], 4.6 µg/mL (≈ 19.7 µM); in assay [4], above 50 µg/mL; in [5], above 50 µg/mL; in [6] it was above 50 µg/mL. Besides, the IC50 is 1 µg/mL (≈ 4.29 µM) in assay [8]; 0.4 µg/mL (≈ 1.71 µM) in [9]; 0.7 µg/mL (≈ 3 µM) in assay [10]; 0.4 µg/mL (≈ 1.71 µM) in assay [11]; 0.7 µg/mL (≈ 3 µM) in assay [12]; above 2 µM in [13]. The MIC in assay [1] is 9.8 µg/mL (≈ 42 µM); in assay [2], 2.5 µg/mL (≈ 10.7 µM); in [3] it was 7.1 µg/mL (≈ 30.4 µM); in assay [4], above 50 µg/mL; in assay [5] it was above 50 µg/mL; in assay [6], above 50 µg/mL. Also, the MIC came out at 0.5 µg/mL (≈ 2.14 µM) in assay [7]; 1.3 µg/mL (≈ 5.57 µM) in assay [8]; 0.6 µg/mL (≈ 2.57 µM) in assay [9]; 1 µg/mL (≈ 4.29 µM) in [10]; 3.7 µg/mL (≈ 15.9 µM) in assay [11]; 0.9 µg/mL (≈ 3.86 µM) in assay [12].
As to `COC(=O)[C@H](c1ccccc1)n1sc2ccccc2c1=O`, the IC50 in assay [1] was 1.1 µg/mL (≈ 3.67 µM); in assay [2], 2.6 µg/mL (≈ 8.69 µM); in [3], 13.5 µg/mL (≈ 45.1 µM); in assay [4], above 50 µg/mL; in assay [5] it was above 50 µg/mL; in assay [6] it was above 50 µg/mL. Besides, the IC50 in assay [7], in [8], in assay [9], in [10], in [11] and in [12] was above 50 µg/mL throughout. In assay [13], this molecule registered an IC50 above 2 µM. Besides, the MIC in assay [1] was 1.5 µg/mL (≈ 5.01 µM); in assay [2] it was 4.2 µg/mL (≈ 14 µM); in assay [3], 18.7 µg/mL (≈ 62.5 µM); in assay [4] it was above 50 µg/mL; in assay [5], above 50 µg/mL; in [6], above 50 µg/mL. For the same molecule, the MIC in assay [7], in assay [8], in [9], in assay [10], in assay [11] and in [12] was above 50 µg/mL throughout.
Consider `C[C@@H](c1ccccc1)n1sc2ccccc2c1=O`, for which the concentration for half-maximal inhibition (IC50) was 6.8 µg/mL (≈ 26.6 µM) in assay [1]; 1 µg/mL (≈ 3.92 µM) in [2]; 4.6 µg/mL (≈ 18 µM) in assay [3]; above 50 µg/mL in assay [4]; above 50 µg/mL in assay [5]; above 50 µg/mL in assay [6]. For the same molecule, the IC50 came to 0.5 µg/mL (≈ 1.96 µM) in assay [7]; 1 µg/mL (≈ 3.92 µM) in assay [8]; 0.4 µg/mL (≈ 1.57 µM) in assay [9]; 0.7 µg/mL (≈ 2.74 µM) in assay [10]; 0.4 µg/mL (≈ 1.57 µM) in assay [11]; 0.7 µg/mL (≈ 2.74 µM) in assay [12]. For the same molecule, in assay [13], the IC50 is above 2 µM. In addition, the MIC in [1] is 10.2 µg/mL (≈ 39.9 µM); in assay [2] it was 1.9 µg/mL (≈ 7.44 µM); in assay [3], 8.5 µg/mL (≈ 33.3 µM); in assay [4], above 50 µg/mL; in [5], above 50 µg/mL; in assay [6] it was above 50 µg/mL. Moreover, the MIC was determined as 1 µg/mL (≈ 3.92 µM) in [7]; 2.9 µg/mL (≈ 11.4 µM) in [8]; 1.6 µg/mL (≈ 6.27 µM) in assay [9]; 0.4 µg/mL (≈ 1.57 µM) in assay [10]; 6.5 µg/mL (≈ 25.5 µM) in assay [11]; 2.1 µg/mL (≈ 8.22 µM) in assay [12].
For `OC(Cn1cncn1)(Cn1cncn1)c1ccc(F)cc1F` [FLUCONAZOLE], the MIC is 1 µg/mL (≈ 3.27 µM) in assay [7]; 2 µg/mL (≈ 6.53 µM) in [8]; 2 µg/mL (≈ 6.53 µM) in assay [9]; above 32 µg/mL in [10]; above 32 µg/mL in assay [11]; 2 µg/mL (≈ 6.53 µM) in assay [12].
As for GENTAMICIN, the MIC is 6.25 µg/mL in assay [1]; above 50 µg/mL in assay [2]; 0.78 µg/mL in assay [3]; 6.25 µg/mL in [4]; above 50 µg/mL in assay [5]; 0.78 µg/mL in [6].
Regarding `C[C@@H]1[C@H](O)[C@@H](C)/C=C/C=C/C=C/C=C/C=C/C=C/C=C/[C@H](O[C@@H]2O[C@H](C)[C@@H](O)[C@H](N)[C@@H]2O)C[C@@H]2O[C@](O)(C[C@@H](O)C[C@@H](O)[C@H](O)CC[C@@H](O)C[C@@H](O)CC(=O)O[C@H]1C)C[C@H](O)[C@H]2C(=O)O` [AMPHOTERICIN B], the MIC in [7] came out at 0.016 µg/mL (≈ 0.0173 µM); in assay [8], 0.125 µg/mL (≈ 0.135 µM); in [9], 0.25 µg/mL (≈ 0.271 µM); in assay [10], 0.25 µg/mL (≈ 0.271 µM); in [11], 0.5 µg/mL (≈ 0.541 µM); in assay [12], 0.016 µg/mL (≈ 0.0173 µM).

By IC50 is commonly meant the concentration at which inhibition is half-maximal. A higher IC50 goes with a need for much substance. For orientation: MIC means the lowest concentration that inhibits growth of the organism.
